A selection: hits, their analogues and other compounds. The true share with any hit is near 2.3%.
C2C12 statin = suppressors of simvastatin-induced myotoxicity in C2C12 myotubes. ATP luminescence, 48 h; scaled: DMSO 0, geranylgeraniol control 100. rescue of ATP level, % at 7.49 µM. hit rate 0.78% among 330,000;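 active = mean ATP rescue above about 67%, or every replicate alone reaching that limit, limit read from the data, passing the limit was not always enough; inconclusive = no clear call, values can overlap the other calls; inactive = mean under the limit and some replicate under it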;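 note: myotubes were challenged with 10 µM simvastatin during compound exposure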
ERp5 block = blocks human ERp5 reductase activity on insulin; Q15084; ERp5 insulin aggregation, absorbance 650 nm, 90 min; AID 651711; inhibition, % at 9.99 µM; hit rate 0.05% among 350,000;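 active = mean replicate inhibition above about 25%, with every replicate also reaching it, limit read from the data, passing the limit was not always enough; inconclusive = only one of those two criteria met; inactive = neither criterion met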
DENV2 CPE rescue = protects cells from dengue virus 2 cytopathic effect | DENV2-infected cells, cytopathic effect rescue, plate reader | CPE inhibition, % at 9.99 µM | hit rate 1.7% among 350,000; in the data active = CPE inhibition above about 20%, passing the limit was not always enough; inconclusive = no clear call, values can overlap the other calls; tested in BHK-21 cells
PDI inh = blocks human protein disulfide isomerase activity; P07237; PDI insulin aggregation turbidity, A650, 90 min; inhibition, % at 10 µM; hit rate 0.052% among 350,000; AID 588391;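 active = mean inhibition across replicates of 30% or more, whatever share of single replicates reach that level; inconclusive = mean inhibition below 30% while every single replicate reaches 30%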
Target sequence (P07237 whole entry, looked up): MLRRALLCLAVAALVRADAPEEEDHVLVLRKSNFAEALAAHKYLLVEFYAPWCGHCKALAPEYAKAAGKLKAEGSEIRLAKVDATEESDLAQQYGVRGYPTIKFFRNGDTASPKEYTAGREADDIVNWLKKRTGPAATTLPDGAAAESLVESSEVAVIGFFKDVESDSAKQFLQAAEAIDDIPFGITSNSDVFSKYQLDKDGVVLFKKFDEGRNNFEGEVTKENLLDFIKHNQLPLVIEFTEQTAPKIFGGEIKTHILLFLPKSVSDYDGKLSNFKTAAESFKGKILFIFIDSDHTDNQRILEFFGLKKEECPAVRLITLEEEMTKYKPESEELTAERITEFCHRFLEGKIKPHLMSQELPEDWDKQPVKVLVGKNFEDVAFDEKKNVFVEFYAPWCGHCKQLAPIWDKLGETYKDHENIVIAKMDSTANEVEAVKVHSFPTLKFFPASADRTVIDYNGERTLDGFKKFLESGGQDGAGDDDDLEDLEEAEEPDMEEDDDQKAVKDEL
CFTR F508del cor = CFTR F508del correction in bronchial cells. hit rate 0.36% among 350,000. AID 720511. CFBE cells, YFP halide quenching; stimulated with forskolin plus potentiator P3; % fluorescence drop versus neutral controls. activity (quench increase), % at 7.58 µM;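 active = mean added fluorescence quench of at least 8% versus neutral control, with both replicates also reaching 8%; inconclusive = only one of the mean or replicate conditions met; inactive = mean below 8% and not both replicates reaching 8%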;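 note: cells transiently co-express mutant CFTR-F508del with the halide-sensitive YFP; corrector assay measuring rescue of mutant channel to the surface after 24 h compound exposure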
Cneo AK release = Cryptococcus neoformans lysis via adenylate kinase release | C. neoformans lysis, adenylate kinase release luminescence, 4 h; normalised: neutral wells 0, clomiphene wells 100 | lysis activity, % at 15 µM | hit rate 0.2% among 360,000 | AID 651654;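 active = mean lysis activity across replicates of at least 80%, whatever share of replicates individually reach that level; inactive = mean lysis activity below 80%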
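read-out = cell lysis signal | test system = log-phase Cryptococcus neoformans yeast cells | input = cells at 5 × 10^6 per mL | medium = fresh YPD growth medium | signal = luminescent adenylate kinase detection reagent | timing = 4 h at 37 °C static, read 1 h later | dosing = single dose | controls = Clomiphene as positive lysis control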
Numbers stand for hits; 0 = inactive; ? = inconclusive; - = no result given; ! = a repeat was not active.

SMILES | C2C12 statin | ERp5 block | DENV2 CPE rescue | PDI inh | CFTR F508del cor | Cneo AK release
O=C(Cn1cnc2c(nnn2Cc2ccc(Cl)cc2)c1=O)NC1CCCC1 | 0 | - | - | 0 | - | 0
COc1ccccc1CNC(=O)C[C@@H]1C[C@H]2c3cc(NC(=O)Nc4ccccc4F)ccc3O[C@H]2[C@@H](CO)O1 | 0 | 0 | - | - | 0 | 94
C[C@@H]1CN([C@H](C)CO)C(=O)c2cc(NC(=O)NC3CCCCC3)ccc2O[C@@H]1CN(C)Cc1ccncc1 | 0 | 0 | 30 | - | 0 | 0
C[C@H]1O[C@@H](n2cc(F)c(=O)[nH]c2=O)[C@H](O)[C@@H]1O | 0 | 0 | 0 | 0 | 0 | 0
C[C@@H]1CCCCO[C@H](CN(C)CC2CCCCC2)[C@H](C)CN([C@H](C)CO)C(=O)c2cc(NS(=O)(=O)c3cn(C)cn3)ccc2O1 | 0 | 0 | 0 | - | 0 | 0
CC(C)CC#Cc1ccc2c(c1)O[C@@H](CN(C)CC1CCOCC1)[C@@H](C)CN([C@@H](C)CO)S2(=O)=O | 0 | 0 | 0 | - | 0 | 0
C[C@@H]1CN([C@H](C)CO)S(=O)(=O)c2ccc(C#Cc3ccccc3)cc2O[C@H]1CN(C)C(=O)CN(C)C | 0 | 0 | 24.3 | - | 0 | 0
Cc1ccc(C2=C(O)C(=O)C(c3ccc(C)cc3)=C(O)C2=O)cc1 | - | 0 | 56 | 0 | 0 | -
CO[C@@H]1CN(C)C(=O)c2ccc(NC(=O)C3CCOCC3)cc2OC[C@@H](C)N(C(C)=O)C[C@H]1C | 0 | 0 | 0 | - | 0 | 0
Cc1noc(C)c1NC(=O)N(C)C[C@@H]1Oc2ccc(NC(=O)NC3CCCCC3)cc2CC(=O)N([C@H](C)CO)C[C@H]1C | 0 | 0 | 32 | - | 0 | 0
CC(=O)N[C@H]1CC[C@@H](CCNC(=O)C2CCC2)O[C@H]1CO | 0 | 0 | 0 | - | 0 | 112.1
C[C@@H]1CN([C@H](C)CO)C(=O)c2cc(NC(=O)Cc3cn(C)c4ccccc34)ccc2O[C@@H]1CN(C)Cc1ccc(Cl)c(Cl)c1 | 0 | 0 | 0 | - | 8.1 | 0
CCOC(=O)/C(=C/C=C1\Sc2cc(C)c(C)cc2N1CC)C(C)=O | - | 0 | - | 0 | 39.0 | -
C[C@H](CO)N1C[C@H](C)[C@@H](CN(C)Cc2ccncc2)Oc2ccc(NC(=O)NC3CCCCC3)cc2C1=O | 0 | 0 | 0 | - | 0 | 0
COc1ccc(CN(C)C[C@H]2Oc3ccc(NC(=O)C4CCCCC4)cc3CC(=O)N([C@@H](C)CO)C[C@@H]2C)cc1 | 0 | 0 | 0 | - | 0 | 0
COc1ccc2c3c(n(C)c2c1)[C@@H](CO)N(C(=O)NC1CCCCC1)CC31CN(C)C1 | - | 0 | 32 | - | 0 | -
O=C(N[C@H]1CC[C@@H](CCNS(=O)(=O)c2ccc(F)cc2)O[C@H]1CO)C1CCC1 | 0 | 0 | 0 | - | 0 | 0
CC(C)NC(=O)N(C)C[C@H]1OCCCC[C@@H](C)Oc2ccc(NS(=O)(=O)c3cccs3)cc2C(=O)N([C@H](C)CO)C[C@@H]1C | - | 0 | 0 | - | 0 | 0
Oc1c(C(Nc2cccc(C(F)(F)F)c2)c2ccncc2)ccc2cccnc12 (stereo not drawn) | - | 0 | 0 | 0 | 0 | -
COc1cc(C(c2sc3nc(C)nn3c2O)N2CCN(c3ccccc3)CC2)cc(OC)c1OC (stereo not drawn) | 0 | 0 | 0 | - | 8.5 | 0
CCNC(=O)C[C@@H]1CC[C@@H]2[C@H](COc3ccc(NC(=O)c4ccc(F)c(F)c4)cc3C(=O)N2C)O1 | 0 | 0 | 90.1 | - | 0 | 0
C[C@@H]1CN([C@H](C)CO)C(=O)c2cc(NC(=O)c3ccccc3)ccc2O[C@@H](C)CCCCO[C@H]1CN(C)C(=O)Nc1ccc2c(c1)OCO2 | - | 0 | 0 | - | 0 | 0
CCNC(=O)C[C@H]1CC[C@@H]2[C@@H](COc3ccc(NC(=O)Nc4ccccc4F)cc3C(=O)N2C)O1 | 0 | 0 | 0 | - | 0 | 0
COCC(=O)N1CC2(C1)CN(C(=O)NC1CCCC1)[C@@H](CO)c1c2c2ccc(OC)cc2n1C | - | 0 | ? | - | 0 | -
CC(C)NC(=O)N[C@@H]1CC[C@@H](CCn2cc(-c3ccccc3)nn2)O[C@@H]1CO | 0 | 0 | 0 | - | 0 | 0
SMILES | C2C12 statin | ERp5 block | DENV2 CPE rescue | PDI inh | CFTR F508del cor | Cneo AK release
CCC(=O)Nc1ccc2c(c1)OC[C@H](C)N(C(=O)CC)C[C@@H](C)[C@H](OC)CN(C)C2=O | 0 | - | - | - | 0 | -
CO[C@H]1CC[C@H]2CCN(C)C(=O)[C@@H](C)N(C)C(=O)c3cc(C#N)ccc3OC[C@H]1O2 | 0 | 0 | 0 | - | - | 0
CO[C@H]1CN(C)C(=O)c2cc(NC(=O)c3cc(C)on3)ccc2OC[C@H](C)N(C(C)=O)C[C@@H]1C | 0 | 0 | 0 | - | 0 | 0
Cc1noc(C)c1NC(=O)N(C)C[C@@H]1Oc2c(NC(=O)Nc3ccc(C(F)(F)F)cc3)cccc2C(=O)N([C@@H](C)CO)C[C@H]1C | 0 | 0 | 0 | - | 0 | 0
Cc1noc(C)c1NC(=O)N(C)C[C@H]1Oc2ccc(NC(=O)Cc3ccccc3)cc2CC(=O)N([C@@H](C)CO)C[C@H]1C | 0 | 0 | 54 | - | 0 | 0
C[C@@H]1CCCCO[C@H](CN(C)C(=O)Nc2ccc(F)cc2)[C@H](C)CN([C@H](C)CO)C(=O)c2cc(NS(=O)(=O)c3cccs3)ccc2O1 | 0 | 0 | 67.7 | - | 0 | 0
COc1ccccc1NC(=O)CN1CCCCCC1 | 0 | 0 | 0 | 0 | 0 | 0
C[C@H](CO)N1C[C@H](C)[C@H](CN(C)C(=O)NC2CCCCC2)Oc2ccc(NC(=O)Cn3cnnn3)cc2C1=O | 0 | 0 | 99 | - | 0 | 0
C[C@H]1CCCCO[C@H](CN(C)S(=O)(=O)c2cn(C)cn2)[C@@H](C)CN([C@@H](C)CO)C(=O)c2cc(NC(=O)CCCN(C)C)ccc2O1 | - | 0 | 0 | - | 0 | 0
O=C(Cc1ccc(NC(=O)C2CCCN(C(=O)C3CC3)C2)cc1)Nc1cccc(C(=O)N2CCCCC2)c1 (stereo not drawn) | 0 | 32 | 0 | 0 | 0 | 0
C[C@@H]1CCCCO[C@@H](CN(C)Cc2ccc(C(=O)O)cc2)[C@@H](C)CN([C@H](C)CO)C(=O)c2cc(NC(=O)C3CCCCC3)ccc2O1 | - | 0 | ? | - | 0 | 0
CCOc1cc(CNCCN2CCOCC2)ccc1OCc1ccccc1Cl | 0 | 0 | 29 | 0 | 0 | 0
C[C@@H]1CN([C@@H](C)CO)C(=O)Cc2cc(NC(=O)Nc3ccccc3)ccc2O[C@@H]1CN(C)Cc1ccccc1 | 0 | 0 | 0 | - | 0 | 0
CC(C)NC(=O)N(C)C[C@@H]1OCCCC[C@@H](C)Oc2ccc(NS(=O)(=O)c3cccs3)cc2C(=O)N([C@H](C)CO)C[C@@H]1C | - | 0 | 54.5 | - | 0 | 0
CC(C)(C)NC(=O)NC(=O)COC(=O)Cc1coc2ccc3ccccc3c12 | - | 0 | 0 | 0 | 0 | 0
CCc1nnc(NS(=O)(=O)c2ccc(N/C=C(\C=O)c3nc4cc(Cl)ccc4o3)cc2)s1 | 93 | 0 | 0 | 0 | 0 | 0
CCCN1[C@@H]2Cn3c(ccc(-c4ccc(OC)cc4)c3=O)[C@H]1[C@@H](C(=O)NCC)[C@@H]2CO | - | 0 | 0 | - | 0 | -
COc1ccc(NC(=O)CSc2ccc(-c3ccccn3)nn2)cc1OC | 0 | 0 | 0 | 0 | 0 | 0

Screening results: PubChem, Broad Institute
